Variants at the floor of the assay were thinned out.
B1: tRNA (parent)
chain: GUUCCGUUGGCGUAAUGGUAACGCGUCUCCCUCCUAAGGAGAAGACUGCGGGUUCGAGUCCCGUACGGAACG

Variants of: B1
Experiment: yeast fitness relative to wild type (ratio to wild type); higher = fitter; tRNA-Arg(CCU), competitive growth, 37 C, YPD
Summary of the method: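 Variants of the tRNA-Arg(CCU) gene were chemically synthesised with a 3% per-site mutation rate across 69 sites and placed at the native genomic locus in Saccharomyces cerevisiae. Six parallel replicates of the pooled strains were competed in YPD at 37°C for 24 hours, and gene amplicons from the start and end populations were read by 100-nucleotide paired-end sequencing. Darwinian fitness relative to wild type was derived from changes in genotype frequencies. Genotypes required ≥ 100 starting reads, and estimates < 0.5 were set to 0.5.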

Going from C4G U54C to C4G U54A, the yeast fitness falls from 0.886 to 0.572.

Compared with C4G U54G, C4G U7G U59G G63C is lower in yeast fitness: 0.626 for the first, at most 0.5 for the second.

Going from C4G U7A G10C A20C to C4G U19C G48C A69C, the yeast fitness rises from at most 0.5 to 0.602.

Going from C4G U28C A69U to C4G U7A G10C A20C C46G, the yeast fitness falls from 0.568 to at most 0.5.

Going from C4G U19A C46U A70U to C4G U16C G44A G48A G50C, the yeast fitness rises from at most 0.5 to 0.511.

First: C4G U19C
Second: C4G U13C A15G G48A C61A
The yeast fitness of the first is higher: 0.99 for the first, 0.672 for the second.

Going from C4G U16C G44A G48A G50C A57U to C4G U28G C30A A43C C61G, the yeast fitness rises from at most 0.5 to 0.571.

Going from C4G U54G C62A to C4G U32G C62U G67U, the yeast fitness falls from 0.579 to at most 0.5.

C4G U8C U28G C49A C62G and C4G U8C U47A cannot be ordered by yeast fitness: at most 0.5 for the first, at most 0.5 for the second.

First: C4G U7G G12C A20U U28G
Second: C4G U7A G9A C11U C30G C62A
The yeast fitness of the first is lower: at most 0.5 for the first, 0.628 for the second.

C4G U8G G18C C49U G58A G67A and C4G U7G G12C A20U C34A G41C A45C U47A C55A cannot be ordered by yeast fitness: at most 0.5 for the first, at most 0.5 for the second.

C4G U35G A43C U47C and C4G U8C U16A A21C C24G A37U C55U cannot be ordered by yeast fitness: at most 0.5 for the first, at most 0.5 for the second.

C4G U8A C11G A42U U64C G68C and C4G U8C C49A cannot be ordered by yeast fitness: at most 0.5 for the first, at most 0.5 for the second.

First: C4U A14C C29U A65G
Second: C4G U8C C11G C46U
The yeast fitness of the first is higher: 0.765 for the first, at most 0.5 for the second.

C4G U19A C31G and C4G U19A A37U A42G A65C G67A cannot be ordered by yeast fitness: at most 0.5 for the first, at most 0.5 for the second.

First: C4G U13A A21C U35A A65C
Second: C4G U8C C24G A42C G67A
The yeast fitness of the first is lower: at most 0.5 for the first, 0.558 for the second.

Compared with C4G U32A C34G G41C C49G, C4G U16C A45G is higher in yeast fitness: at most 0.5 for the first, 0.597 for the second.

C4G U7C G41A A42C G50C A70G and C4G U53G C66A cannot be ordered by yeast fitness: at most 0.5 for the first, at most 0.5 for the second.

First: C4G U53A G56A
Second: C4G U13C A70G
The yeast fitness of the first is lower: at most 0.5 for the first, 0.618 for the second.

C4G U7G A21C and C4G U7G G12C A20U C49U U54A C55U A70C cannot be ordered by yeast fitness: at most 0.5 for the first, at most 0.5 for the second.

C4G U16C C29G A36U C60G and C4U A14C C49G C55G cannot be ordered by yeast fitness: at most 0.5 for the first, at most 0.5 for the second.

Compared with C4G U16C A70C, C4G U7A G10C A20C G67U is lower in yeast fitness: 0.709 for the first, 0.527 for the second.

C4G U26A C27U A42C G51A A65U and C4U A14G A15C G63C cannot be ordered by yeast fitness: at most 0.5 for the first, at most 0.5 for the second.

First: C4G U16G C30U C34A U53G U59C A70C
Second: C4G U7A U59A
The yeast fitness of the first is lower: at most 0.5 for the first, 0.621 for the second.

C4G U7G G10C G38C C49G A69C and C4G U8A G12A U35G cannot be ordered by yeast fitness: at most 0.5 for the first, at most 0.5 for the second.

Going from C4G U16C C31U to C4G U8G C60A U64A C66U, the yeast fitness rises from 0.554 to 0.711.

C4G U7A U19C A20C U53C and C4G U47A G68A cannot be ordered by yeast fitness: at most 0.5 for the first, at most 0.5 for the second.

Compared with C4G U64G, C4G U64C is higher in yeast fitness: 0.671 for the first, 0.872 for the second.

Compared with C4G U64A, C4G U28C is higher in yeast fitness: 0.707 for the first, 0.77 for the second.

Compared with C4G U53A, C4G U16C C31U A70C is lower in yeast fitness: 0.594 for the first, at most 0.5 for the second.

First: C4G U19C G51A A65G
Second: C4U A14G C30A
The yeast fitness of the first is lower: at most 0.5 for the first, 0.812 for the second.

First: C4G U32C G63C
Second: C4U A14G C34G G50C G56C
The yeast fitness of the first is lower: 0.605 for the first, 0.637 for the second.

Compared with C4G U32G, C4G U19A C27A G58C C61A A69U is lower in yeast fitness: 0.628 for the first, at most 0.5 for the second.

C4U A14C G68C and C4G U7A C31G U59A cannot be ordered by yeast fitness: at most 0.5 for the first, at most 0.5 for the second.

C4G U13C G23U G48C G50A and C4G U16G A20C A21G C30U cannot be ordered by yeast fitness: at most 0.5 for the first, at most 0.5 for the second.

C4G U32G A69C and C4G U59A U64G A65C cannot be ordered by yeast fitness: at most 0.5 for the first, at most 0.5 for the second.

First: C4G U19A A37U A42G
Second: C4G U8C G17A C27G A36U C62G
The yeast fitness of the first is lower: 0.55 for the first, 0.607 for the second.

C4G U7C C27A A43U U59G and C4G U16C U19C U32A C46U G63C cannot be ordered by yeast fitness: at most 0.5 for the first, at most 0.5 for the second.

Compared with C4G U7G G12C A20U, C4G U26A A43U C46G is higher in yeast fitness: at most 0.5 for the first, 0.593 for the second.

C4G U28A G39A and C4G U8G G9A C11U C34G C61A cannot be ordered by yeast fitness: at most 0.5 for the first, at most 0.5 for the second.

C4G U35A A36U and C4G U13C A40U A42C C66U cannot be ordered by yeast fitness: at most 0.5 for the first, at most 0.5 for the second.

C4G U8C A15G G23A C34G G67A and C4G U7G G12C A20U U32A cannot be ordered by yeast fitness: at most 0.5 for the first, at most 0.5 for the second.

C4G U8C A15C C31A A36U A37C C60A A65G A69G and C4G U28A A40C G50A cannot be ordered by yeast fitness: at most 0.5 for the first, at most 0.5 for the second.

C4G U28G C30A A43C C61G A65G and C4G U7C C22U U35G C61A cannot be ordered by yeast fitness: at most 0.5 for the first, at most 0.5 for the second.

C4G U19C C22G G50A A57C and C4G U8A G18C U32A U47C U54C cannot be ordered by yeast fitness: at most 0.5 for the first, at most 0.5 for the second.

First: C4U A14C U59A C60U
Second: C4G U8C A21G
The yeast fitness of the first is lower: at most 0.5 for the first, 0.605 for the second.

Going from C4G U26C C46U to C4G U28C C55U, the yeast fitness falls from 0.702 to at most 0.5.

C4U A14G A36G C60G C61A and C4G U7G G9A A20G C22A G41A A69C cannot be ordered by yeast fitness: at most 0.5 for the first, at most 0.5 for the second.

C4G U32A G38C and C4G U7C C11U C22U U35G C61A cannot be ordered by yeast fitness: at most 0.5 for the first, at most 0.5 for the second.

Compared with C4G U8A G18C U32A U47C, C4G U19A G44C is lower in yeast fitness: 0.574 for the first, 0.535 for the second.

C4U A14C G51C and C4G U8A G12A A42G G44A U64C cannot be ordered by yeast fitness: at most 0.5 for the first, at most 0.5 for the second.

C4G U8C G25A A42U A70U and C4U A14C C22A U54C C55G cannot be ordered by yeast fitness: at most 0.5 for the first, at most 0.5 for the second.

First: C4U A14G C30G A36U
Second: C4G U16C C27G A40G G48A A57C
The yeast fitness of the first is lower: at most 0.5 for the first, 0.572 for the second.

C4G U26C G50A and C4G U8C U16A A21C C24G A37U C49U C55U cannot be ordered by yeast fitness: at most 0.5 for the first, at most 0.5 for the second.

Going from C4G U7C C24U A65G to C4G U7G A65G, the yeast fitness falls from 0.857 to 0.622.

Compared with C4G U7G G10C C24U C29A A45U C46G U47A G50A U64G, C4G U28C G56U U59A is higher in yeast fitness: at most 0.5 for the first, 0.606 for the second.

C4G U13C A45U G56C and C4G U7G C60A C62U G68C cannot be ordered by yeast fitness: at most 0.5 for the first, at most 0.5 for the second.

C4G U7G G12C and C4G U7A G9C G17C G48A cannot be ordered by yeast fitness: at most 0.5 for the first, at most 0.5 for the second.

Compared with C4G U35G A70C, C4G U28A C31G is lower in yeast fitness: 0.552 for the first, at most 0.5 for the second.

First: C4G U19A C29G G41A C46U U54C C60A
Second: C4G U16C C27G A40G G48A C55A A57C
The yeast fitness of the first is higher: 0.737 for the first, at most 0.5 for the second.

Going from C4G U35A C61A to C4G U16C C27G A40G G48A A57C C62U, the yeast fitness rises from at most 0.5 to 0.537.

Compared with C4G U7C U13G, C4G U8A G12A C22U G48A A69C is lower in yeast fitness: 0.537 for the first, 0.522 for the second.

Going from C4G U13C G39C to C4G U26G G39C G48A, the yeast fitness rises from at most 0.5 to 0.611.

C4G U19C A43G A45C C46U and C4G U7A U26A A40C A42G G58C cannot be ordered by yeast fitness: at most 0.5 for the first, at most 0.5 for the second.

Compared with C4G U8A G12A A14G G48A A69C, C4G U35A U54C C61G is higher in yeast fitness: at most 0.5 for the first, 0.765 for the second.

Going from C4G U13A U54C to C4G U16G C30U C34A U53G, the yeast fitness falls from 0.548 to at most 0.5.

Going from C4G U35A to C4G U35C, the yeast fitness rises from 0.772 to 0.942.

C4G U8C C24G A42C C61G and C4G U7G C34A cannot be ordered by yeast fitness: at most 0.5 for the first, at most 0.5 for the second.

C4G U16C U32A C46U G63C and C4G U28A C33G cannot be ordered by yeast fitness: at most 0.5 for the first, at most 0.5 for the second.

Going from C4U A14C to C4G U13C C60G A65U, the yeast fitness falls from 0.749 to at most 0.5.

C4G U19C U47A C49U G68C and C4G U7A G9A C11U C55U cannot be ordered by yeast fitness: at most 0.5 for the first, at most 0.5 for the second.

Going from C4G U16G U19C A21C C49U G50A to C4U A14U A42G C46U, the yeast fitness falls from 0.621 to at most 0.5.

First: C4G U8A G12A
Second: C4G U35C G39A C62A
The yeast fitness of the first is higher: 0.6 for the first, 0.511 for the second.

C4G U8G C27G G48C and C4G U7A U26A A40C A42G G58C G68A cannot be ordered by yeast fitness: at most 0.5 for the first, at most 0.5 for the second.

First: C4G U8A G12A G48A A69C A70U
Second: C4U A14U A36U
The yeast fitness of the first is higher: 0.561 for the first, 0.545 for the second.

Compared with C4G U16C C31U A36G, C4G U7G is higher in yeast fitness: at most 0.5 for the first, 0.642 for the second.

C4G U8A G12A A57G and C4G U7G U13G A20U C31A C34G A42C cannot be ordered by yeast fitness: at most 0.5 for the first, at most 0.5 for the second.

Going from C4G U16C C31U G51A to C4G U13A A43G C46G, the yeast fitness falls from 0.533 to at most 0.5.

C4G U32A C34G G41C and C4G U7C A14C C30U A40U C49U cannot be ordered by yeast fitness: at most 0.5 for the first, at most 0.5 for the second.

Compared with C4G U7G C31U A65U, C4G U47A is higher in yeast fitness: at most 0.5 for the first, 0.854 for the second.

Compared with C4G U47C, C4G U8G A21C is lower in yeast fitness: 0.865 for the first, at most 0.5 for the second.

First: C4G U28G C30A A42G A43C C61G
Second: C4G U19C C62U
The yeast fitness of the first is lower: at most 0.5 for the first, 0.799 for the second.

Going from C4G U16G to C4G U8A C22U C46G G63A, the yeast fitness falls from 0.831 to at most 0.5.

C4G U26A C30U gave a yeast fitness of at most 0.5.
